Test system: Fibroblast
Test: Multiplex assay against human fibroblast
Assay type: toxicity, cell-based
How it was run: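 Live cells were stained at seeding with Hoechst33342, BioTracker Green Microtubule Cytoskeleton Dye, MitoTracker Red and Annexin V Alexa Fluor 680. Following compound addition, they were imaged on a CQ1 microscope at 37°C and 5% CO2 and gated by CellPathfinder machine learning into Hoechst high-intensity objects or normal cells, with normal cells split into healthy, pyknosed or fragmented nuclei and pyknosed cells into mitotic or apoptotic. Tubulin, mitochondrial-mass and membrane-permeability phenotypes are per cents of healthy-nucleus cells.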

[1] = 12 h, 1 µM, compound concentration 1 uM, replicate 1
[2] = 12 h, 1 µM, compound concentration 1 uM, replicate 2
[3] = 12 h, 10 µM, compound concentration 10 uM, replicate 1
[4] = 12 h, 10 µM, compound concentration 10 uM, replicate 2
[5] = 24 h, 1 µM, compound concentration 1 uM, replicate 1
[6] = 24 h, 1 µM, compound concentration 1 uM, replicate 2
[7] = 24 h, 10 µM, compound concentration 10 uM, replicate 1
[8] = 24 h, 10 µM, compound concentration 10 uM, replicate 2
[9] = 48 h, 1 µM, compound concentration 1 uM, replicate 1
[10] = 48 h, 1 µM, compound concentration 1 uM, replicate 2
[11] = 48 h, 10 µM, compound concentration 10 uM, replicate 1
[12] = 48 h, 10 µM, compound concentration 10 uM, replicate 2

Cc1cc(C)cc(-c2cnc3cc(Cl)c(-c4cccc(O)c4)cc3c2OCCCN)c1
Population Apoptotic (%) [1]: 44%
Population Fragmented Nuclei (%) [1]: 38%
Population Healthy Nuclei (%) [1]: 26%
Population Hoechst High Intensity Objects (%) [1]: 16%
Population Membrane Permeable-Phenotype (%) [1]: 38%
Population Mitochondria Different-Phenotype (%) [1]: 30%
Population Mitotic Cells (%) [1]: 55%
Population Normal (%) [1]: 83%
Population Pyknosed Nuclei (%) [1]: 36%
Population Tubulin-Different-Phenotype (%) [1]: 61%
Total Cell Count [1]: 60
Population Fragmented Nuclei (%) [2]: 11%
Population Healthy Nuclei (%) [2]: 72%
Population Hoechst High Intensity Objects (%) [2]: 10%
Population Membrane Permeable-Phenotype (%) [2]: 2%
Population Mitochondria Different-Phenotype (%) [2]: 82%
Population Normal (%) [2]: 90%
Population Pyknosed Nuclei (%) [2]: 16%
Population Tubulin-Different-Phenotype (%) [2]: 56%
Total Cell Count [2]: 68
Population Apoptotic (%) [3]: 33%
Population Fragmented Nuclei (%) [3]: 31%
Population Healthy Nuclei (%) [3]: 10%
Population Hoechst High Intensity Objects (%) [3]: 11%
Population Membrane Permeable-Phenotype (%) [3]: 53%
Population Mitochondria Different-Phenotype (%) [3]: 7%
Population Mitotic Cells (%) [3]: 66%
Population Normal (%) [3]: 88%
Population Pyknosed Nuclei (%) [3]: 57%
Population Tubulin-Different-Phenotype (%) [3]: 100%
Total Cell Count [3]: 135
Population Apoptotic (%) [4]: 70%
Population Fragmented Nuclei (%) [4]: 16%
Population Healthy Nuclei (%) [4]: 32%
Population Hoechst High Intensity Objects (%) [4]: 8%
Population Membrane Permeable-Phenotype (%) [4]: 90%
Population Mitochondria Different-Phenotype (%) [4]: 95%
Population Mitotic Cells (%) [4]: 29%
Population Normal (%) [4]: 91%
Population Pyknosed Nuclei (%) [4]: 50%
Total Cell Count [4]: 60
Population Apoptotic (%) [5]: 40%
Population Fragmented Nuclei (%) [5]: 54%
Population Healthy Nuclei (%) [5]: 22%
Population Hoechst High Intensity Objects (%) [5]: 21%
Population Membrane Permeable-Phenotype (%) [5]: 10%
Population Mitochondria Different-Phenotype (%) [5]: 10%
Population Mitotic Cells (%) [5]: 60%
Population Normal (%) [5]: 78%
Population Pyknosed Nuclei (%) [5]: 22%
Population Tubulin-Different-Phenotype (%) [5]: 20%
Total Cell Count [5]: 56
Population Apoptotic (%) [6]: 62%
Population Fragmented Nuclei (%) [6]: 11%
Population Healthy Nuclei (%) [6]: 75%
Population Hoechst High Intensity Objects (%) [6]: 3%
Population Membrane Permeable-Phenotype (%) [6]: 2%
Population Mitochondria Different-Phenotype (%) [6]: 78%
Population Mitotic Cells (%) [6]: 37%
Population Normal (%) [6]: 96%
Population Pyknosed Nuclei (%) [6]: 13%
Population Tubulin-Different-Phenotype (%) [6]: 28%
Total Cell Count [6]: 66
Population Apoptotic (%) [7]: 38%
Population Fragmented Nuclei (%) [7]: 28%
Population Healthy Nuclei (%) [7]: 16%
Population Hoechst High Intensity Objects (%) [7]: 12%
Population Membrane Permeable-Phenotype (%) [7]: 54%
Population Mitochondria Different-Phenotype (%) [7]: 4%
Population Mitotic Cells (%) [7]: 61%
Population Normal (%) [7]: 87%
Population Pyknosed Nuclei (%) [7]: 54%
Population Tubulin-Different-Phenotype (%) [7]: 90%
Total Cell Count [7]: 149
Population Apoptotic (%) [8]: 93%
Population Fragmented Nuclei (%) [8]: 24%
Population Healthy Nuclei (%) [8]: 3%
Population Hoechst High Intensity Objects (%) [8]: 7%
Population Membrane Permeable-Phenotype (%) [8]: 50%
Population Mitochondria Different-Phenotype (%) [8]: 50%
Population Mitotic Cells (%) [8]: 6%
Population Normal (%) [8]: 92%
Population Pyknosed Nuclei (%) [8]: 72%
Population Tubulin-Different-Phenotype (%) [8]: 50%
Total Cell Count [8]: 63
Population Apoptotic (%) [9]: 64%
Population Fragmented Nuclei (%) [9]: 37%
Population Healthy Nuclei (%) [9]: 33%
Population Hoechst High Intensity Objects (%) [9]: 20%
Population Membrane Permeable-Phenotype (%) [9]: 37%
Population Mitochondria Different-Phenotype (%) [9]: 37%
Population Mitotic Cells (%) [9]: 35%
Population Normal (%) [9]: 80%
Population Pyknosed Nuclei (%) [9]: 29%
Population Tubulin-Different-Phenotype (%) [9]: 56%
Total Cell Count [9]: 60
Population Apoptotic (%) [10]: 75%
Population Fragmented Nuclei (%) [10]: 41%
Population Healthy Nuclei (%) [10]: 54%
Population Hoechst High Intensity Objects (%) [10]: 17%
Population Membrane Permeable-Phenotype (%) [10]: 22%
Population Mitochondria Different-Phenotype (%) [10]: 9%
Population Mitotic Cells (%) [10]: 25%
Population Normal (%) [10]: 82%
Population Pyknosed Nuclei (%) [10]: 4%
Population Tubulin-Different-Phenotype (%) [10]: 62%
Total Cell Count [10]: 117
Population Apoptotic (%) [11]: 56%
Population Fragmented Nuclei (%) [11]: 45%
Population Healthy Nuclei (%) [11]: 28%
Population Hoechst High Intensity Objects (%) [11]: 39%
Population Membrane Permeable-Phenotype (%) [11]: 37%
Population Mitochondria Different-Phenotype (%) [11]: 7%
Population Mitotic Cells (%) [11]: 44%
Population Normal (%) [11]: 60%
Population Pyknosed Nuclei (%) [11]: 26%
Population Tubulin-Different-Phenotype (%) [11]: 81%
Total Cell Count [11]: 157
Population Apoptotic (%) [12]: 93%
Population Fragmented Nuclei (%) [12]: 39%
Population Healthy Nuclei (%) [12]: 43%
Population Hoechst High Intensity Objects (%) [12]: 31%
Population Membrane Permeable-Phenotype (%) [12]: 12%
Population Mitochondria Different-Phenotype (%) [12]: 82%
Population Mitotic Cells (%) [12]: 6%
Population Normal (%) [12]: 68%
Population Pyknosed Nuclei (%) [12]: 16%
Population Tubulin-Different-Phenotype (%) [12]: 92%
Total Cell Count [12]: 129
